The text below walks through data of ChEMBL document CHEMBL1157379, “Transcriptional response of Candida parapsilosis following exposure to farnesol” (2007).

As a reminder, the inhibition is how much of the control response was suppressed.

For test [1], the system named is Candida parapsilosis. The test is described as follows: Increase in CGD gene ortholog accession number orf19.1368 expression in Candida parapsilosis CLIB214 at 50 uM after 2 hrs by microarray based transcriptional profiling relative to control. The test is classed as functional. The procedure, abridged:
(§1)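 Strain CLIB214 grown overnight in YPD at 30°C, diluted to A600 0.2 in fresh YPD at 30°C. After 4 h (A600 0.8), farnesol (40 mM methanol stock) added to 50 μM final, or an equal methanol volume as control; cells harvested 2 h later. RNA was accepted only with a 28S/18S ratio of 1.6–2.2. Cy3/Cy5-dCTP-labelled cDNA was made from 25 μg total RNA. Hybridisation was to duplicate-spotted 68-mer oligo arrays (3,849 genes) at 42°C for about 16 h. Six individual comparisons.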

Test [2] has as its system Candida parapsilosis. Nature of the test: Increase in CGD gene ortholog accession number orf19.779 expression in Candida parapsilosis CLIB214 at 50 uM after 2 hrs by microarray based transcriptional profiling relative to control. The format is functional. The procedure, abridged:
as §1

Test [3] has as its system Candida parapsilosis. Nature of the test: Increase in CGD gene ortholog accession number orf19.6080 expression in Candida parapsilosis CLIB214 at 50 uM after 2 hrs by microarray based transcriptional profiling relative to control. The format is functional. Summed up:
as §1

Test [4] deals with Candida parapsilosis. Nature of the test: Increase in CGD gene ortholog accession number orf19.6539 expression in Candida parapsilosis CLIB214 at 50 uM after 2 hrs by microarray based transcriptional profiling relative to control. The format is functional. The procedure, abridged: as §1
The subject of test [5] is Candida parapsilosis. Nature of the test: Increase in REG1 gene expression in Candida parapsilosis CLIB214 at 50 uM after 2 hrs by microarray based transcriptional profiling relative to control. The format is functional. Summed up:
(§2)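 Strain grown overnight in YPD at 30°C, diluted to A600 0.2 in YPD at 30°C; farnesol (40 mM methanol stock) added at 4 h (A600 0.8), final 50 μM; methanol-only control. Cells collected 2 h later for RNA. Labelled cDNA from 25 μg total RNA (Cy3/Cy5-dCTP) hybridized to 68-mer oligo arrays at 42°C ~16 h; six individual comparisons analysed statistically.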

Test [6] has as its system Candida parapsilosis. The test is described as follows: Decrease in RLM1 gene expression in Candida parapsilosis CLIB214 at 50 uM after 2 hrs by microarray based transcriptional profiling relative to control. The format is functional. The procedure, abridged:
as §1

Test [7] deals with Candida parapsilosis. The test is described as follows: Decrease in CGD gene ortholog accession number orf19.7325 expression in Candida parapsilosis CLIB214 at 50 uM after 2 hrs by microarray based transcriptional profiling relative to control. The test is classed as functional. The procedure, abridged: as §1
For test [8], the system named is Candida parapsilosis. The test is described as follows: Increase in CGD gene ortholog accession number orf19.7097 expression in Candida parapsilosis CLIB214 at 50 uM after 2 hrs by microarray based transcriptional profiling relative to control. The test is classed as functional. The procedure, abridged: as §1
Test [9] relates to Candida parapsilosis. The test is described as follows: Antifungal activity against Candida parapsilosis CLIB214 assessed as growth inhibition at 100 uM added 4 hrs after […] growth. The format is functional, organism-based. Summed up: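 C. parapsilosis CLIB214 grown overnight in YPD at 30°C, diluted to A600 0.2 in fresh YPD, grown 4 h (A600 0.8), then farnesol added at final 10, 20, 50 or 100 μM from a 40 mM methanol stock. Methanol-only controls. Growth followed by A600 or by cell counting with a particle counter.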

Test [10] deals with Candida parapsilosis. The test is described as follows: Cell cycle arrest in Candida parapsilosis CLIB214 assessed as accumulation at S phase at 50 uM added 4 hrs after […] growth. The format is functional, organism-based. The procedure, abridged: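 YPD culture diluted to A600 0.2 at 30°C. Farnesol added to 50 μM after 4 h. Budding cells scored by microscopy: unbudded as G1, small budded as S, large budded as G2/M. Compared with methanol controls.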

The subject of test [11] is Candida parapsilosis. Nature of the test: Antifungal activity against Candida parapsilosis CLIB214 assessed as induction of cell death at 50 uM added 4 hrs after […] growth after 2 hrs by propidium iodide staining method. The test is classed as functional. The procedure, abridged:
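After 2 h exposure to 50 μM farnesol (methanol stock; methanol-only control), cells were washed twice in PBS and stained with propidium iodide at 10 μg ml−1 in PBS for 5 min. Dead-cell percentage was scored by fluorescence microscopy (Texas Red filter), counting at least 150 cells in each of three independent experiments.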

For test [12], the system named is Candida parapsilosis. Nature of the test: Antifungal activity against Candida parapsilosis CLIB214 assessed as growth inhibition at 50 uM added after 6 hrs of bacterial growth measured after 2 hrs. The format is functional. As to conditions: Lodderomyces parapsilosis. Summed up: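 Overnight YPD culture at 30°C diluted to A600 0.2 in YPD. Farnesol added to 50 μM final at 2, 4, 6 or 8 h of growth (A600 about 0.8 at 4 h, 2.3 at 6 h, 6 at 8 h). Growth compared with methanol controls by A600 or cell counts.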

In test [13] the test system is Candida parapsilosis. The test is described as follows: Effect on membrane lipid localization in ERG9 gene expression in Candida parapsilosis CLIB214 assessed as growing bud tip staining at 50 uM after 1 hr by filipin staining. The format is functional. The procedure, abridged:
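Cultures grown overnight in YPD at 30°C, diluted to A600 0.2, and given farnesol to 50 μM final (methanol for controls) after 4 h of growth. Cells collected 1 h later, PBS-washed, and stained 10 min at room temperature with 100 μg ml−1 filipin in water. Scored by fluorescence microscopy (excitation 360–370 nm, emission 420–460 nm) as bud-tip versus uniform sterol staining.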

Test [14] concerns Candida parapsilosis. The test is described as follows: Decrease in CGD gene ortholog accession number orf19.530 expression in Candida parapsilosis CLIB214 at 50 uM after 2 hrs by microarray based transcriptional profiling relative to control. The test is classed as functional. Summed up:
(§3)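 Cells in YPD at 30°C treated with 50 μM farnesol at 4 h, with a methanol control. RNA harvested 2 h later and kept only if 28S/18S ratio was 1.6–2.2 with no degradation. 25 μg total RNA oligo-dT primed and labeled with Cy3/Cy5-dCTP. Labeled cDNA hybridized about 16 h at 42°C to duplicate-spotted 68-mer oligo arrays. Six individual comparisons analyzed statistically.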

Test [15] concerns Candida parapsilosis. The test is described as follows: Decrease in CGD gene ortholog accession number orf19.3603 expression in Candida parapsilosis CLIB214 at 50 uM after 2 hrs by microarray based transcriptional profiling relative to control. The format is functional. Summed up: as §3
Test [16] concerns Candida parapsilosis. The test is described as follows: Increase in CGD gene ortholog accession number orf19.1953 expression in Candida parapsilosis CLIB214 at 50 uM after 2 hrs by microarray based transcriptional profiling relative to control. The format is functional. The procedure, abridged:
as §1

The test system of test [17] is Candida parapsilosis. Nature of the test: Increase in RTA3 gene expression in Candida parapsilosis CLIB214 at 50 uM after 2 hrs by microarray based transcriptional profiling relative to control. The format is functional. Summed up: as §2
In test [18] the test system is Candida parapsilosis. The test is described as follows: Increase in PDE2 gene expression in Candida parapsilosis CLIB214 at 50 uM after 2 hrs by microarray based transcriptional profiling relative to control. The format is functional. The procedure, abridged: as §2
Test [19] relates to Candida parapsilosis. The test is described as follows: Decrease in SOL1 gene expression in Candida parapsilosis CLIB214 at 50 uM after 2 hrs by microarray based transcriptional profiling relative to control. The test is classed as functional. The procedure, abridged:
as §1

The subject of test [20] is Candida parapsilosis. The test is described as follows: Decrease in HOS2 gene expression in Candida parapsilosis CLIB214 at 50 uM after 2 hrs by microarray based transcriptional profiling relative to control. The test is classed as functional. The procedure, abridged:
as §1

Test [21] relates to Candida parapsilosis. The test is described as follows: Decrease in CGD gene ortholog accession number orf19.2892 expression in Candida parapsilosis CLIB214 at 50 uM after 2 hrs by microarray based transcriptional profiling relative to control. The test is classed as functional. The procedure, abridged:
as §3

In test [22] the test system is Candida parapsilosis. The test is described as follows: Increase in ALS2 gene expression in Candida parapsilosis CLIB214 at 50 uM after 2 hrs by microarray based transcriptional profiling relative to control. The test is classed as functional. Summed up: as §1

Activity calls are given as the source filed them. The rule behind the calls is not given here.

For the molecule `CC(C)=CCC/C(C)=C/CC/C(C)=C/CO` [FARNESOL], the “fold change (FC)” value with Candida parapsilosis [1] turned out to be 1.59; in the test with Candida parapsilosis [2], 1.72; with Candida parapsilosis [3], 1.52; with Candida parapsilosis [4], 1.5; in the test with Candida parapsilosis [5], 1.56; with Candida parapsilosis [6] it was 1.6. Also, the “fold change (FC)” value in the test on Candida parapsilosis [7] turned out to be 1.67; in the test with Candida parapsilosis [8] it was 1.86; in the test on Candida parapsilosis [14], 1.89; in the test with Candida parapsilosis [15] it was 1.92; in the test with Candida parapsilosis [16], 1.77; in the test with Candida parapsilosis [17], 1.67. Also, the “fold change (FC)” value with Candida parapsilosis [18] is 1.67; in the test with Candida parapsilosis [19], 1.54; in the test with Candida parapsilosis [20], 2.62; in the test with Candida parapsilosis [21] it was 1.69; in the test on Candida parapsilosis [22], 1.61. Moreover, the result with Candida parapsilosis [9] and in the test on Candida parapsilosis [10] was Active. Moreover, the Activity in the test on Candida parapsilosis [11] is listed as 20%; with Candida parapsilosis [13], 18%. The inhibition at 50 µM with Candida parapsilosis [12] was 40.5%.
